WT yeast gro inh: growth inhibition of WT strain, primary screen, mitochondrial fusion inhibitor project, WT and mutant strains, chemical genetic. mitochondrial fusion phenotypic screen. inhibition, % at 10 µM. 190,000 tested, 2.1% active; in the data active means inhibition above about 58%; tested in S. cerevisiae
Cl transport mod: KCC2 cotransporter modulators, thallium flux, primary screen, cell-based, HEK293 KCC2, FluoZin-2 fluorescence, MLSMR; KCC2 cells, thallium flux FluoZin-2 fluorescence; B-score of Tl+ flux slope (higher = more flux/activation; lower = inhibition) at 10 µM; 190,000 tested, 2.2% active;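 active means thallium flux slope and its plate-corrected score both differing from the plate sample mean at a set confidence after two filtering rounds, in either direction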;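 further: slope of fluorescence scaled to starting intensity during 10 to 20 s after thallium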
Target sequence (Q9H2X9 whole entry, looked up): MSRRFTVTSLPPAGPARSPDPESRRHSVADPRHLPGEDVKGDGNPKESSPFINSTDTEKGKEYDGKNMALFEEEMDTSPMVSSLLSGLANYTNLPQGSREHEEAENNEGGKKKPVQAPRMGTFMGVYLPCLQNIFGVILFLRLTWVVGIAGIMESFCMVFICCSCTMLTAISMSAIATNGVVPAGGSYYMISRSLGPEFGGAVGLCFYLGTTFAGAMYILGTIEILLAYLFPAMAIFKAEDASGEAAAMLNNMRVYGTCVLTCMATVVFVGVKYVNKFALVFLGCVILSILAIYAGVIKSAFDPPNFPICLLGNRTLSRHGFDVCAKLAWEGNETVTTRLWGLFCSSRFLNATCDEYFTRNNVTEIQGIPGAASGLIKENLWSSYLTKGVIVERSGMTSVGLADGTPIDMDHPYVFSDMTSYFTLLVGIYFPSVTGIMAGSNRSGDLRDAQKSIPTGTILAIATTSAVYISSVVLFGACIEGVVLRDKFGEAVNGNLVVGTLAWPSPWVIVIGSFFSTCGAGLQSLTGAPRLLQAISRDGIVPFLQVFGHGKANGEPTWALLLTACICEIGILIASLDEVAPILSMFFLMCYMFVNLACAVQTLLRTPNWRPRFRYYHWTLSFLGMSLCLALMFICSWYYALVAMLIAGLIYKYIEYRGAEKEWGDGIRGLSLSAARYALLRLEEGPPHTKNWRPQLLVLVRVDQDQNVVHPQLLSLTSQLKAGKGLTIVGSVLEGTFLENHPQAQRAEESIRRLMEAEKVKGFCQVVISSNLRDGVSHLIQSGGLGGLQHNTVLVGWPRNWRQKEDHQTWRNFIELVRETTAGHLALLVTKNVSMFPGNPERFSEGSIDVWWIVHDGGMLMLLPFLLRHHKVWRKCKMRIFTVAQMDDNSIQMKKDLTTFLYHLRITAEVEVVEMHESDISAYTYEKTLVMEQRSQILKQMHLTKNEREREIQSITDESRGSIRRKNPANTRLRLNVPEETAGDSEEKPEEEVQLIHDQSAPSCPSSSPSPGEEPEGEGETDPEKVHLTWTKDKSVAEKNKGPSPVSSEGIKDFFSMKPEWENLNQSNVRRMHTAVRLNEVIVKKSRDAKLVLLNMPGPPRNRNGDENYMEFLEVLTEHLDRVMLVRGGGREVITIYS
Ins promoter up: insulin promoter activators in MIN6 cells, imaging, high-content screening, mouse beta cells | MIN6 insulin promoter-GFP reporter; hits give high values | z-score at 5 µM | 190,000 tested, 0.3% active;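 active means z-score above 3 at 5 µM with at least 500 cells counted in the well; inconclusive means wells under 500 cells, flagged as cytotoxic or low count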
Autophagy mod: autophagy modulators in MEF cells, primary screen, imaging, high-content, MEF GFP-LC3 | 190,000 tested, 0.98% active | calls only at 10 µM (by protocol) | MEF GFP-LC3 puncta imaging; test concentration mostly 10 µM;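 active means percentage of spot-positive cells more than 3 SD above its plate mean, without a fluorescence outlier flag or 80% toxicity; inconclusive means no clear call, values can overlap the other calls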
SKKanGAS inh: S. pyogenes SKKanGAS growth inhibitors in kanamycin, primary screen, streptokinase expression inhibitor project, SKKanGAS strain, BacTiter-Glo luminescence; inhibition, % at 7.5 µM; 6 h; AID 1662, 2009; 300,000 tested, 1.3% active;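 active means mean replicate score, as percent of positive control median, at least 50; inconclusive means mean below 50 but one replicate at or above 50; inactive means mean and every replicate below 50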;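 further: strain carries kanamycin resistance gene driven by streptokinase promoter and grows in 40 µg/ml kanamycin; loss of luminescence reflects streptokinase promoter inhibition or plain growth inhibition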
Rad51 HR inh: human RAD51 strand exchange inhibitors, primary screen, biochemical, fluorescence. DNA repair protein RAD51 homolog 1 (Homo sapiens), Q06609. hRad51 DNA strand exchange, fluorescence dequenching. inhibition, % at 10 µM. 200,000 tested, 0.085% active. AID 1385, 2008;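 active means inhibition above 40% at the single screening dose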
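Assay system: Human Rad51 nucleoprotein filaments preassembled on unlabelled ssDNA | Reagent: Donor/quencher-labelled 47-bp dsDNA substrate | Doses: One concentration, 10 µM final | Times: 37 °C 15-min filament assembly, 30-min compound preincubation, 15-min exchange | Technique: Fluorescein emission 520 nm, excitation 485 nm | Benchmarks: Plate control and blank wells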
A number is an active result; n = inactive; u = inconclusive; x = not tested or not shown; + = active, no number. An excerpt weighted towards active compounds, which were near 4.2% of everything screened.

SMILES	WT yeast gro inh	Cl transport mod	Ins promoter up	Autophagy mod	SKKanGAS inh	Rad51 HR inh
Cc1ccc(C)c(OCCCCn2ccnc2)c1	n	n	n	n	n	n
CN(C)CCNC(=O)C(=O)Nc1cc2c3c(c1)CCN3C(=O)CC2	x	x	x	x	n	x
Cc1noc(/C=C/c2ccc(-c3ccccc3Cl)o2)c1[N+](=O)[O-]	n	n	x	+	n	n
COC(=O)c1ccc(Oc2nc3ccccc3n3c(C)nnc23)cc1	x	x	x	x	52.9	x
CSc1nc(N2CCN(c3ccccc3Cl)CC2)c2ccccc2n1	63	n	n	n	n	x
CS(=O)(=O)Nc1cccc(C2=NN(S(C)(=O)=O)C(c3ccccc3)C2)c1 (centres undefined)	n	n	x	n	n	42.7
Cc1ccc(NC(=O)CN2C(=O)S/C(=C/c3ccc(-c4cccc(C(=O)O)c4)o3)C2=O)cc1	n	n	n	n	x	x
COc1ccc([N+](=O)[O-])cc1NC(=O)COC(=O)c1ccccc1O	x	n	n	x	n	n
CNc1ccc(Oc2nc([N+](=O)[O-])nn2C)cc1	n	n	n	n	n	n
CC1=CC(C)(C)N(C(=O)c2ccccc2)c2ccc(C)cc21	n	n	n	n	63	x
CCc1ccc(NC(=O)CS(=O)CC(=O)NC(C)CCc2ccco2)cc1 (centres undefined)	n	n	x	+	n	n
Cc1cccc(C(=O)OCC(=O)N(CC(C)C)c2c(N)n(Cc3ccccc3)c(=O)[nH]c2=O)c1O	x	x	x	x	n	x
CC(=O)c1ccc(NC(=O)CSc2ccc(-c3ccc(-n4cccn4)cc3)nn2)cc1	x	x	x	x	n	x
CN(C)S(=O)(=O)c1ccc(Cl)c(NC(=O)COC(=O)c2ccc3c(c2)NC(=O)CS3)c1	x	n	n	x	n	n
Cc1ccccc1NC(=O)/C(=C/c1ccco1)c1ccccc1	n	n	n	n	n	n
CCSc1ncc(/C=N/Nc2ccc([N+](=O)[O-])cc2)n1C	n	n	n	+	n	n
C#CCN(C)CC/C=C1\c2ccccc2CSc2ccccc21	69.8	x	x	n	n	n
Cc1ccn2c(=O)c(NC(=O)c3ccc(Br)o3)c(C)nc2c1	x	x	x	x	n	x
Cc1cn2c(=O)c(C(=O)N3CCN(c4ccccc4)CC3)cnc2s1	x	x	x	x	n	x
Cc1c(Cl)c(C(F)F)nn1CC(=O)NC1C(=O)N2C(C(=O)O)=C(CSc3nnnn3C)CSC12 (centres undefined)	n	n	n	n	119	x
Cc1ccc(C(NC(=O)NC(C)c2ccccc2)C(Cl)(Cl)Cl)cc1F (centres undefined)	64	n	n	n	57	n
COc1cc(SC)ccc1C(=O)NCCOc1ccc(Cl)cc1	62	n	n	n	n	n
C=C(c1ccc(O)cc1)c1ccc(O)cc1	n	n	n	n	n	n
CC1(C)Cc2c(sc3[nH]c(=S)n(Cc4ccccc4)c(=O)c23)CO1	n	80.6	n	n	n	n
c1ccc2c(-c3[nH]ncc3CNCCCn3ncc4ccccc43)cccc2c1	n	n	n	n	n	n
SMILES	WT yeast gro inh	Cl transport mod	Ins promoter up	Autophagy mod	SKKanGAS inh	Rad51 HR inh
COc1ccccc1-c1ccc(SCC(=O)NCc2ccc3c(c2)OCO3)nn1	n	n	n	n	n	n
OCCN1CCN(c2ncnc3c2c(-c2ccccc2)cn3-c2ccc(Br)cc2)CC1	84.7	n	n	n	n	n
CCC(CC)c1nnc(NC(=O)c2cc(-c3ccccc3)nc3ccccc23)s1	n	n	n	n	n	n
Cc1ccc2[nH]c(O)c(N=NC(=O)c3ccc(NS(=O)(=O)c4cccs4)cc3)c2c1	x	n	n	x	76	n
O=C(Nc1ccc(Cl)cc1)C1=Cc2cc(Cl)ccc2OC1	n	n	n	n	n	n
Cc1ccccc1-n1c(SCC(N)=O)nc2sc(-c3ccccc3)cc2c1=O	n	n	n	n	n	n
O=C(Nc1cccc(Cl)c1)NC1CC2CCC1C2 (centres undefined)	x	x	x	x	n	x
CC1Cc2ccccc2N1C(=O)COc1ccc2c(c1)OCO2 (centres undefined)	n	n	n	n	n	n
CC(=O)NC(=S)c1c(N)n(Cc2ccccc2)c(=O)n(C)c1=O	n	3.9	n	n	n	n
O=C(NC(=S)Nc1ccccc1N1CCCCC1)c1ccc(F)cc1Cl	x	x	x	x	50	x
N#Cc1c2c(c(Nc3ccccc3)n3c1nc1ccccc13)CCC2	n	n	n	n	n	n
CC(C)c1ccc(O)c(NC(=S)NC(=O)c2ccc3c(c2)OCO3)c1	x	x	x	x	60.3	x
Cc1nc2ccccc2n1CCc1nc2c3ccccc3nc(=S)n2[nH]1	n	n	n	n	n	n
N#CC1=C(N)SC(N)=C(C#N)C1CCc1ccccc1	n	-3.05	n	n	n	n
Cc1ccc(OCCn2c(=O)n(C)c3ccccc32)cc1	n	n	n	n	n	n
Cc1ccc(O)c(-c2cc(-c3ccccc3C)[nH]n2)c1	78	n	n	n	n	x
CCC1CCCCN1CCCNC(=O)Cn1c(=O)c2cccn2c2cccnc21 (centres undefined)	x	x	x	x	n	x
COCCCNC(=O)CS(=O)(=O)Cc1nc(-c2cccc(OC)c2)oc1C	75	x	x	n	n	n
O=C(NNc1c2ccccc2nc2ccccc12)c1ccc(Cl)cc1	x	x	x	x	n	x
C/C(=N/NC(=O)c1cccs1)c1c(C)[nH]n(-c2nc3ccccc3s2)c1=O	n	n	x	n	55.0	n
CC(CC(=O)N(CCC1=CCCCC1)c1c(N)n(Cc2ccccc2)c(=O)[nH]c1=O)c1ccccc1 (centres undefined)	x	x	x	x	n	x
CC(/C=C1\SC(=S)N(c2ccc(C(=O)O)cc2)C1=O)=C\c1ccccc1	x	n	x	x	116	x
COc1cccc(CNCCc2c[nH]c3ccccc23)c1OCc1ccc(F)cc1	n	n	n	n	n	n
CCOc1ccc(NC(=O)c2cccc(OC(=S)N3CCC(C)CC3)c2)cc1	n	n	x	n	n	n
CCOC(=O)C1=C(c2ccccc2)NC(SCC(=O)Nc2cccc(C)c2)=C(C#N)C1c1ccco1 (centres undefined)	n	n	n	+	n	x
SMILES	WT yeast gro inh	Cl transport mod	Ins promoter up	Autophagy mod	SKKanGAS inh	Rad51 HR inh
O=c1c(N=Nc2ccc(O)cc2)c(-c2ccccc2)[nH]n1-c1ccc([N+](=O)[O-])cc1	n	n	n	n	n	x
CCn1c(CN2CCN(c3ccc(Cl)cc3)CC2)nc2ccccc21	60	n	x	n	x	n
CN(C)c1ccc(/C=N/NC(=S)NCc2ccccc2)cc1	70	n	n	n	n	n
COc1ccccc1CNC(=O)CCS(=O)(=O)c1ccc2c(c1)CCN2C(C)=O	x	x	x	x	n	x
CCOC(=O)C(NC(C)=O)(Nc1ccc(S(=O)(=O)Nc2cc(C)on2)cc1)C(F)(F)F (centres undefined)	n	n	x	n	n	41
Cc1cc(-c2ccccc2)nc2cc(C(=O)N(Cc3ccccc3)Cc3ccccc3)nn12	75	n	n	n	n	n
COc1cccc(CNC(=O)C2CCC(=O)N(C3CC3)C2)c1OC (centres undefined)	x	x	x	x	n	x
CC1=NN(c2ccccc2)C(=O)C1C(=O)c1ccc(Cl)cc1 (centres undefined)	n	7.85	x	n	n	x
Cc1nnc(Sc2cc(NCCCO)c([N+](=O)[O-])c3nonc23)s1	n	n	n	n	u	n
Cc1cc(NC(=O)CSc2ccc(-c3cccc([N+](=O)[O-])c3)nn2)no1	n	n	n	n	n	n

Screening results (PubChem)
